The source made the active and inactive calls. The calls are words filed in the database; no cut-off is given here. Square brackets hold non-standard residues; d marks the D form. Peptide text beside a SMILES is read from it. * marks the point of attachment. Dip = N[C@H](C(=O)O)C(c1ccccc1)c1ccccc1; Sta = CC(C)C[C@H](N)[C@@H](O)CC(=O)O; Gly(cPent) = N[C@H](C(=O)O)C1CCCC1; Igl = N[C@H](C(=O)O)C1Cc2ccccc2C1; Chg = N[C@H](C(=O)O)C1CCCCC1; NHPhenethyl = c1ccc(CCN*)cc1; Phg = N[C@H](C(=O)O)c1ccccc1; Tle = CC(C)(C)[C@H](N)C(=O)O; Nva = CCC[C@H](N)C(=O)O; Abu = CC[C@H](N)C(=O)O; Cbz = O=C(OCc1ccccc1)*
Tests used:
Plasmodium falciparum = experiment: Antiplasmodial activity against ring-stage Plasmodium falciparum 3D7 assessed as reduction in parasite viability after 72 hrs by LDH assay; format: functional, organism-based; conditions: 3D7, 72 h
How it was run: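 Sorbitol-synchronised early ring-stage parasites grown in RPMI-HEPES with L-glutamine and Albumax II, exposed to ten-point compound titrations in DMSO (≤0.02% final) for 72 h. Parasitemia read by LDH activity (NADH consumption) relative to DMSO control. EC50 from 4-parameter variable-slope sigmoidal fit; means and SD of three independent experiments.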

HepG2 = experiment: Cytotoxicity against human HepG2 cells after 48 hrs by CellTiter-Glo assay; format: functional, cell-based; conditions: HepG2, 48 h
How it was run: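 Cells kept in DMEM with 10% FCS at 37 °C, 5% CO2. 1 × 10^4 cells seeded per well and exposed to a 10-point compound titration for 48 h at 37 °C. Viability normalised to DMSO (100%) and 10 µM bortezomib (0%). EC50 given as mean and SD of three experiments.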

[1] = Inhibition of recombinant Plasmodium vivax plasmepsin 5 expressed in High five insect cells using DABCYLRNKRTLAQKQ-E-EDANS as substrate measured after 120 mins by fluorescence assay
How it was run: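 Enzyme purified by anti-FLAG affinity then Superdex 75 gel filtration. Each well held 2.5 ng enzyme and 12 µM (Km) substrate in 25 mM Tris-HCl/25 mM MES pH 6.4 with 0.005% Tween-20 and 1% DMSO final. Ten-point 1-in-3 compound dilutions. Fluorescence read at ex 340/em 495 nm. IC50 from four-parameter fit constrained to 0 and 100%; mean and SD, n=3.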

[2] = target: Plasmepsin V (Plasmodium falciparum (isolate 3D7)) (UniProt Q8I6Z5); experiment: Inhibition of plasmepsin 5 in Plasmodium falciparum 3D7 co-expressing PfEMP3-GFP infected in human erythrocytes assessed as accumulation of uncleaved PfEMP3-GFP at 1 to 20 uM after 3 hrs by immunoblot analysis; format: cell-based
How it was run: (§1)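 Parasites cultured in O+ erythrocytes at 4% haematocrit in RPMI 1640 with 25 mM HEPES pH 7.4, 0.2% bicarbonate, 0.5% Albumax II under 5% CO2/5% O2 gas at 37 °C. Magnet-purified 24–34 h trophozoites treated 3 h at 37 °C; DMSO vehicle control. Saponin-lysed pellets run on SDS-PAGE and probed with anti-GFP, with HSP70 as loading control. ECL read-out, quantified by densitometry.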

[3] = target: Plasmepsin V (Plasmodium falciparum (isolate 3D7)) (UniProt Q8I6Z5); experiment: Inhibition of plasmepsin 5 in Plasmodium falciparum 3D7 co-expressing PfEMP3-GFP infected in human erythrocytes assessed as accumulation of uncleaved PfEMP3-GFP after 3 hrs by immunoblot analysis; format: cell-based; how it was run: as §1
[4] = target: Plasmepsin V (Plasmodium falciparum (isolate 3D7)) (UniProt Q8I6Z5); experiment: Inhibition of plasmepsin 5 in Plasmodium falciparum 3D7 co-expressing PfEMP3-GFP infected in human erythrocytes assessed as accumulation of uncleaved PfEMP3-GFP at 1 to 10 uM after 3 hrs by immunoblot analysis; format: cell-based; how it was run: as §1

Chain of Plasmepsin V (Plasmodium falciparum (isolate 3D7)) (Q8I6Z5 whole entry, looked up): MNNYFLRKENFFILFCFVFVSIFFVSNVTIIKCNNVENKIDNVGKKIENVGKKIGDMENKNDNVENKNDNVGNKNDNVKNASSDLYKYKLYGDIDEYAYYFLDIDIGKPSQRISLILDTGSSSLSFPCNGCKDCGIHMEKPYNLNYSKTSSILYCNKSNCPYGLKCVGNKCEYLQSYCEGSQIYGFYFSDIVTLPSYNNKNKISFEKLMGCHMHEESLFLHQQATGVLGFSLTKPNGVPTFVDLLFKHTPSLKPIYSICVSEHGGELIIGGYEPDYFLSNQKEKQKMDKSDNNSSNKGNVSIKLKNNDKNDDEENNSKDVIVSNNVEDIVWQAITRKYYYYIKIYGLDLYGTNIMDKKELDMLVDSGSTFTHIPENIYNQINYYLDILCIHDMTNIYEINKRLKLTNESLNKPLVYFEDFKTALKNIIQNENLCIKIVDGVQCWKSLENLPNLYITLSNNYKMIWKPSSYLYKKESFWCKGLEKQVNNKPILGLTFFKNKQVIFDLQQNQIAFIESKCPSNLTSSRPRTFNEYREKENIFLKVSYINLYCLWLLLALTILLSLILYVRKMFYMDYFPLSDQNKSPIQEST

Structure (SMILES) | EC50 (Plasmodium falciparum) | EC50 (HepG2) | IC50 [1] | inhibition [2] | inhibition [3] | inhibition [4]
CCN(CC)CCCC(C)Nc1ccnc2cc(Cl)ccc12 (centres undefined) [CHLOROQUINE] | 0.006 µM | 10.1 µM | – | – | – | –
CC(C)C[C@H](NC(=O)[C@@H](NC(=O)[C@H](CCCNC(=N)N)NC(=O)OCc1ccccc1)C(C)(C)O)[C@@H](O)CC(=O)NCCc1ccccc1 | > 10 µM | > 40 µM | 3.01 µM | – | – | –
CC(C)C[C@H](NC(=O)[C@@H](NC(=O)[C@H](CCONC(=N)N)NC(=O)OCc1ccccc1)c1ccccc1)[C@@H](O)CC(=O)NCCc1ccccc1 | 0.07 µM | > 40 µM | 0.003 µM | Active | – | –
CC(C)C[C@H](NC(=O)[C@@H](NC(=O)[C@H](CCCNC(=N)N)NC(=O)OCc1ccccc1)C1CCCC1)[C@@H](O)CC(=O)NCCc1ccccc1 (Cbz-Arg-[Gly(cPent)]-[Sta]-NHPhenethyl) | 2.73 µM | > 40 µM | 0.055 µM | – | – | –
CC(C)C[C@H](NC(=O)[C@H](C)NC(=O)[C@H](CCCNC(=N)N)NC(=O)OCc1ccccc1)[C@@H](O)CC(=O)NCCc1ccccc1 (Cbz-Arg-Ala-[Sta]-NHPhenethyl) | > 10 µM | > 40 µM | 7.18 µM | – | – | –
CC(C)C[C@H](NC(=O)[C@@H](NC(=O)[C@H](CCCNC(=N)N)NC(=O)OCc1ccccc1)C(c1ccccc1)c1ccccc1)[C@@H](O)CC(=O)NCCc1ccccc1 (Cbz-Arg-[Dip]-[Sta]-NHPhenethyl) | > 10 µM | > 40 µM | > 10 µM | – | – | –
CC(C)C[C@H](NC(=O)[C@@H](NC(=O)[C@H](CCCNC(=N)N)NC(=O)OCc1ccccc1)C(C)C)[C@@H](O)CC(=O)NCCc1ccccc1 (Cbz-Arg-Val-[Sta]-NHPhenethyl) | 3.39 µM | > 40 µM | 0.116 µM | – | – | –
CC(C)C[C@H](NC(=O)[C@@H](NC(=O)[C@H](CCCNC(=N)N)NC(=O)OCc1ccccc1)[C@H](C)c1ccccc1)[C@@H](O)CC(=O)NCCc1ccccc1 | > 10 µM | 35.4 µM | > 10 µM | – | – | –
CC(C)C[C@H](NC(=O)[C@@H](NC(=O)[C@H](CCONC(=N)N)NC(=O)OCc1ccccc1)C1CCCCC1)[C@@H](O)CC(=O)NCCc1ccccc1 | 0.09 µM | > 40 µM | 0.005 µM | – | Active | –
CC(C)C[C@H](NC(=O)[C@H](CO)NC(=O)[C@H](CCCNC(=N)N)NC(=O)OCc1ccccc1)[C@@H](O)CC(=O)NCCc1ccccc1 (Cbz-Arg-Ser-[Sta]-NHPhenethyl) | > 10 µM | > 40 µM | > 10 µM | – | – | –
CC[C@H](NC(=O)[C@H](CCCNC(=N)N)NC(=O)OCc1ccccc1)C(=O)N[C@@H](CC(C)C)[C@@H](O)CC(=O)NCCc1ccccc1 (Cbz-Arg-[Abu]-[Sta]-NHPhenethyl) | 3.14 µM | > 40 µM | 0.507 µM | – | – | –
CC(C)C[C@H](NC(=O)[C@H](CCCNC(=N)N)NC(=O)OCc1ccccc1)C(=O)N[C@@H](CC(C)C)[C@@H](O)CC(=O)NCCc1ccccc1 (Cbz-Arg-Leu-[Sta]-NHPhenethyl) | 5 µM | > 40 µM | 0.165 µM | – | – | –
CC[C@H](C)[C@H](NC(=O)[C@H](CCCNC(=N)N)NC(=O)OCc1ccccc1)C(=O)N[C@@H](CC(C)C)[C@@H](O)CC(=O)NCCc1ccccc1 (Cbz-Arg-Ile-[Sta]-NHPhenethyl) | 1.03 µM | – | 0.026 µM | – | – | –
CC(C)C[C@H](NC(=O)[C@@H](NC(=O)[C@H](CCCNC(=N)N)NS(=O)(=O)Cc1ccccc1)C(C)C)[C@@H](O)CC(=O)NCCc1ccccc1 | 4.03 µM | > 40 µM | 0.123 µM | – | – | –
CC(C)C[C@H](NC(=O)[C@@H](NC(=O)[C@H](CCCNC(=N)N)NC(=O)OCc1ccccc1)C(C)(C)C)[C@@H](O)CC(=O)NCCc1ccccc1 (Cbz-Arg-[Tle]-[Sta]-NHPhenethyl) | > 10 µM | > 40 µM | 6.7 µM | – | – | –
CC(C)C[C@H](NC(=O)[C@H](Cc1ccccc1)NC(=O)[C@H](CCCNC(=N)N)NC(=O)OCc1ccccc1)[C@@H](O)CC(=O)NCCc1ccccc1 (Cbz-Arg-Phe-[Sta]-NHPhenethyl) | > 10 µM | > 40 µM | 3.12 µM | – | – | –
CC(C)C[C@H](NC(=O)[C@@H](NC(=O)[C@H](CCCNC(=N)N)NC(=O)OCc1ccccc1)C1Cc2ccccc2C1)[C@@H](O)CC(=O)NCCc1ccccc1 (Cbz-Arg-[Igl]-[Sta]-NHPhenethyl) | 6.18 µM | 23.5 µM | 0.661 µM | – | – | –
CCC(CC)[C@H](NC(=O)[C@H](CCCNC(=N)N)NC(=O)OCc1ccccc1)C(=O)N[C@@H](CC(C)C)[C@@H](O)CC(=O)NCCc1ccccc1 | 4.11 µM | > 40 µM | 0.112 µM | – | – | –
CC(C)C[C@H](NC(=O)[C@@H](NC(=O)[C@H](CCCNC(=N)N)NC(=O)OCc1ccccc1)[C@H](O)c1ccccc1)[C@@H](O)CC(=O)NCCc1ccccc1 | > 10 µM | > 40 µM | 6.56 µM | – | – | –
O[C@@H](c1cc(C(F)(F)F)nc2c(C(F)(F)F)cccc12)[C@H]1CCCCN1 [(S,R)-MEFLOQUINE] | 0.013 µM | 9.8 µM | – | – | – | –
CC(C)C[C@H](NC(=O)[C@@H](NC(=O)[C@H](CCCNC(=N)N)NC(=O)OCc1ccccc1)c1ccccc1)[C@@H](O)CC(=O)NCCc1ccccc1 (Cbz-Arg-[Phg]-[Sta]-NHPhenethyl) | 1.36 µM | > 40 µM | 0.024 µM | Active | – | –
CC[C@H](C)[C@H](NC(=O)[C@H](CCONC(=N)N)NC(=O)OCc1ccccc1)C(=O)N[C@@H](CC(C)C)[C@@H](O)CC(=O)NCCc1ccccc1 | 0.18 µM | – | 0.016 µM | – | – | –
CCC[C@H](NC(=O)[C@H](CCCNC(=N)N)NC(=O)OCc1ccccc1)C(=O)N[C@@H](CC(C)C)[C@@H](O)CC(=O)NCCc1ccccc1 (Cbz-Arg-[Nva]-[Sta]-NHPhenethyl) | 2.4 µM | – | 0.116 µM | – | – | –
CC(C)C[C@H](NC(=O)[C@@H](NC(=O)[C@H](CCONC(=N)N)NC(=O)OCc1ccccc1)C(C)C)[C@@H](O)CC(=O)NCCc1ccccc1 | 0.43 µM | > 40 µM | 0.019 µM | – | – | Active
CC(C)C[C@H](NC(=O)[C@@H](NC(=O)[C@H](CCCNC(=N)N)NC(=O)OCc1ccccc1)[C@@H](C)O)[C@@H](O)CC(=O)NCCc1ccccc1 (Cbz-Arg-Thr-[Sta]-NHPhenethyl) | > 10 µM | > 40 µM | 2.02 µM | – | – | –
CC(C)C[C@H](NC(=O)[C@H](Cc1ccccc1)NC(=O)c1cnccn1)B(O)O [BORTEZOMIB] | – | 0.01 µM | – | – | – | –
CC(C)C[C@H](NC(=O)[C@@H](NC(=O)[C@H](CCCNC(=N)N)NC(=O)OCc1ccccc1)C1CCCCC1)[C@@H](O)CC(=O)NCCc1ccccc1 (Cbz-Arg-[Chg]-[Sta]-NHPhenethyl) | 1.22 µM | 36.7 µM | 0.029 µM | – | Active | –

— ChEMBL document CHEMBL4270524, “Enhanced antimalarial activity of plasmepsin V inhibitors by modification of the P2 position of PEXEL peptidomimetics” (Eur J Med Chem, 2018)
